Source: ChEMBL document CHEMBL1149387, “Novel potent hepatitis C virus NS3 serine protease inhibitors derived from proline-based macrocycles” (J Med Chem, 2006)
Numbered stars: 1 amine (or outer) side, 2 acyl side, 3 side chain; on linkers, the order of the positions; unused ones are H or OH. Square brackets hold non-standard residues; d marks the D form. Peptide text beside a SMILES is read from it. * marks the point of attachment. Hyp = O=C(O)[C@@H]1C[C@@H](O)CN1; X1 = CCCC(N[*:1])C(=O)C(=O)[*:2]; Chg = N[C@H](C(=O)O)C1CCCCC1; Phg = N[C@H](C(=O)O)c1ccccc1; Boc = CC(C)(C)OC(=O)*; tBu = CC(C)(C)*

Experiments:
NS3 = NS3 (Hepatitis C virus, UniProt A3EZJ3); assay: Inhibitory activity against HCV NS3 protease; parameters: species or system Hepacivirus hominis
Chain of NS3 (A3EZJ3 whole entry): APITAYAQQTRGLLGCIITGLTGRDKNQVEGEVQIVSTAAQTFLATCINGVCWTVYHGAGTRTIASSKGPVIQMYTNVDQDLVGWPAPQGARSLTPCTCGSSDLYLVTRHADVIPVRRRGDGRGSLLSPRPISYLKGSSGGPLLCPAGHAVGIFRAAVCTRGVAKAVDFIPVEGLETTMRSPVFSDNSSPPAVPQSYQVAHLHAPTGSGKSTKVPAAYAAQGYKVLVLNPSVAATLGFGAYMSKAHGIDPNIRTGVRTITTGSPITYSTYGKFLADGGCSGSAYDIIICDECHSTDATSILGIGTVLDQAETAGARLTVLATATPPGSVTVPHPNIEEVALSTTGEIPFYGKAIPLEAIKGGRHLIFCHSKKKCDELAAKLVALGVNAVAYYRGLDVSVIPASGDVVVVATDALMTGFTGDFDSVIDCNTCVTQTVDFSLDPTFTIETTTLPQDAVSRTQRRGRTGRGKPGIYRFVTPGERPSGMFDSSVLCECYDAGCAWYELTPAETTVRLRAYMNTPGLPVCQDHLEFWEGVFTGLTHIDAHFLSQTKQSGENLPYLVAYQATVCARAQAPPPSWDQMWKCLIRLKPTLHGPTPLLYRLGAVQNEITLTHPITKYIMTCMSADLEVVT
Procedure, shortened: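 Continuous assay with a single-chain NS3 serine protease carrying tethered NS4A. Values are reported as Ki*, the equilibrium constant that reflects the reversible covalent bond formed between the inhibitor ketone and the active-site serine, plus other enzyme–inhibitor contacts. Most inhibitors were tested as an inseparable mixture of two diastereomers at the P1 R-centre.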

[1] = AUC in orally dosed rat; assay type: ADME, organism-based; details: plasma, po
Hepatitis C virus = assay: Inhibition of HCV replication in a cellular replicon assay; assay type: functional, organism-based, Hepacivirus hominis
[2] = Selectivity for HNE over HCV NS3 protease
[3] = AUC in iv dosed rat; assay type: ADME, organism-based; details: plasma
[4] = Oral bioavailability in rat; assay type: ADME, organism-based; details: in vivo
[5] = AUC in sc dosed rat; assay type: ADME, organism-based; details: plasma
[6] = Bioavailability in sc dosed rat; assay type: ADME, organism-based; details: in vivo

Structure (SMILES)	Ki (NS3)	further results
CCCC(NC(=O)[C@@H]1C[C@@H]2CN1C(=O)[C@H](C1CCCCC1)NC(=O)Cc1cccc(c1)OCCCO2)C(=O)C(=O)NCC(=O)N[C@H](C#N)c1ccccc1 (some centres not stated)	310 nM	
CCCC(NC(=O)[C@@H]1C[C@@H]2CN1C(=O)[C@H](C1CCCCC1)NC(=O)Cc1cccc(c1)OCCCO2)C(=O)C(=O)NC (some centres not stated)	9900 nM	
CCCC(NC(=O)[C@@H]1C[C@@H]2CN1C(=O)[C@H](C1CCCCC1)NC(=O)Cc1cccc(c1)OCCC(C)(C)O2)C(=O)C(N)=O (some centres not stated)	220 nM	AUC [1]: 0.3 µM·h
CCCC(NC(=O)[C@@H]1C[C@@H]2CN1C(=O)[C@H](C1CCCCC1)NC(=O)Cc1cccc(c1)OCCCO2)C(=O)C(=O)NCC(=O)O (some centres not stated)	7400 nM	
CCCC(NC(=O)[C@@H]1C[C@@H]2CN1C(=O)[C@H](C(C)(C)C)NC(=O)Cc1cccc(c1)OCCC(C)(C)O2)C(=O)C(=O)NCC(=O)N[C@H](C(=O)N(C)C)c1ccccc1 (some centres not stated)	17 nM	IC50 (Hepatitis C virus): 200 nM; Ratio Ki [2]: 306
C=CCNC(=O)C(=O)C(CCC)NC(=O)[C@@H]1C[C@@H]2CN1C(=O)[C@H](C1CCCCC1)NC(=O)Cc1cccc(c1)OCCC(C)(C)O2 (some centres not stated)	530 nM	IC50 (Hepatitis C virus): 400 nM; AUC [3]: 13.6 µM·h; AUC [1]: 26.3 µM·h; bioavailability [4]: 97%; AUC [5]: 34.7 µM·h
CCCC(NC(=O)[C@@H]1C[C@@H]2CN1C(=O)[C@H](C1Cc3ccccc3C1)NC(=O)Cc1cccc(c1)OCCC(C)(C)O2)C(=O)C(=O)NCC(=O)N[C@H](C(=O)N(C)C)c1ccccc1 (some centres not stated)	40 nM	
CCCC(NC(=O)[C@@H]1C[C@@H]2CN1C(=O)[C@H](C1CCCCC1)NC(=O)Cc1cccc(c1)OCCC(C)(C)O2)C(=O)C(=O)NCC(=O)NCc1ccccc1 (some centres not stated)	269 nM	
CCCC(NC(=O)[C@@H]1C[C@@H]2CN1C(=O)[C@H](C1CCCCC1)NC(=O)Cc1cccc(c1)OCCC(C)(C)O2)C(=O)C(=O)NCC(=O)N[C@H](C(=O)N(C)C)c1ccccc1 (some centres not stated)	6 nM	IC50 (Hepatitis C virus): 130 nM; Ratio Ki [2]: 107; AUC [3]: 2.2 µM·h; AUC [1]: 0.46 µM·h; bioavailability [4]: 2.1%; AUC [5]: 16.5 µM·h; bioavailability [6]: 77%
CCCC(NC(=O)[C@@H]1C[C@@H]2CN1C(=O)[C@H](C1CCCCC1)NC(=O)Cc1cccc(c1)OCCCO2)C(=O)C(=O)O (some centres not stated)	6100 nM	
CCCC(NC(=O)[C@@H]1C[C@@H]2CN1C(=O)[C@H](C1CCCCC1)NC(=O)Cc1cccc(c1)OCCCO2)C(=O)C(=O)NCC(=O)NCc1ccccc1 (some centres not stated)	1100 nM	
CCCC(NC(=O)[C@@H]1C[C@@H]2CN1C(=O)[C@H](C1CCCCC1)NC(=O)Cc1cccc(c1)OCCC(C)(C)O2)C(=O)C(=O)NCC(=O)OCc1ccccc1 (some centres not stated)	88 nM	
CCCC(NC(=O)[C@@H]1C[C@@H]2CN1C(=O)[C@H](C1CCCCC1)NC(=O)Cc1cccc(c1)OCCCO2)C(=O)C(=O)NCC(=O)N[C@H](CO)c1ccccc1 (some centres not stated)	60 nM	
CCC[C@@H](NC(=O)[C@@H]1C[C@@H]2CN1C(=O)[C@H](C1CCCCC1)NC(=O)Cc1cccc(c1)OCCCO2)C(=O)C(=O)NCC(=O)N[C@H](C(=O)N(C)C)c1ccccc1	500 nM	
C=CCNC(=O)C(=O)C(CCC)NC(=O)[C@@H]1C[C@@H]2CN1C(=O)[C@H](C1CCCCC1)NC(=O)Cc1cccc(c1)OCCCO2 (some centres not stated)	10000 nM	
CCCC(NC(=O)[C@@H]1C[C@@H]2CN1C(=O)[C@H](C1CCCCC1)NC(=O)Cc1cccc(c1)OCCC(C)(C)O2)C(=O)C(=O)NCC(=O)N[C@H](C(=O)OC(C)(C)C)c1ccccc1 (some centres not stated)	16 nM	
CCCC(NC(=O)[C@@H]1C[C@@H]2CN1C(=O)[C@H](C1CCCCC1)NC(=O)Cc1cccc(c1)OCCCO2)C(=O)C(=O)NCC(=O)N[C@H](C(=O)OC(C)(C)C)c1ccccc1 (some centres not stated)	44 nM	
CCCC(NC(=O)[C@@H]1C[C@@H]2CN1C(=O)[C@H](C(C)C)NC(=O)Cc1cccc(c1)OCCC(C)(C)O2)C(=O)C(=O)NCC(=O)N[C@H](C(=O)N(C)C)c1ccccc1 (some centres not stated)	19 nM	
CCCC(NC(=O)[C@@H]1C[C@@H]2CN1C(=O)[C@H](C1CCCCC1)NC(=O)Cc1cccc(c1)OCCC(C)(C)O2)C(=O)C(=O)NCC(=O)O (some centres not stated)	720 nM	
CCCC(NC(=O)[C@@H]1C[C@@H](OC(C)(C)C)CN1C(=O)[C@@H](NC(=O)OC(C)(C)C)C1CCCCC1)C(=O)C(=O)NCC(=O)N[C@H](C(N)=O)c1ccccc1 (some centres not stated) (Boc-[Chg][Hyp](tBu)[X1]G[Phg]-NH2)	220 nM	
CCC[C@H](NC(=O)[C@@H]1C[C@@H]2CN1C(=O)[C@H](C1CCCCC1)NC(=O)Cc1cccc(c1)OCCCO2)C(=O)C(=O)NCC(=O)N[C@H](C(=O)N(C)C)c1ccccc1	8 nM	IC50 (Hepatitis C virus): 400 nM; Ratio Ki [2]: 46; AUC [3]: 23.1 µM·h; AUC [1]: 1.5 µM·h; bioavailability [4]: 3%; AUC [5]: 41.6 µM·h; bioavailability [6]: 90%
CCCC(NC(=O)[C@@H]1C[C@@H]2CN1C(=O)[C@H](C1CCCCC1)NC(=O)Cc1cccc(c1)OCCCO2)C(=O)C(=O)NCC(=O)N[C@H](C(=O)O)c1ccccc1 (some centres not stated)	10 nM	
CCCC(NC(=O)[C@@H]1C[C@@H]2CN1C(=O)[C@H](C(C)CC)NC(=O)Cc1cccc(c1)OCCC(C)(C)O2)C(=O)C(=O)NCC(=O)N[C@H](C(=O)N(C)C)c1ccccc1 (some centres not stated)	70 nM	
CCCC(NC(=O)[C@@H]1C[C@@H]2CN1C(=O)[C@H](C1CCCCC1)NC(=O)Cc1cccc(c1)OCCCO2)C(=O)C(=O)NCC(=O)OCc1ccccc1 (some centres not stated)	430 nM	
CCCC(NC(=O)[C@@H]1C[C@@H]2CN1C(=O)[C@H](c1ccccc1)NC(=O)Cc1cccc(c1)OCCC(C)(C)O2)C(=O)C(=O)NCC(=O)N[C@H](C(=O)N(C)C)c1ccccc1 (some centres not stated)	46 nM	
